In ChEMBL document CHEMBL3286365, “Neoflavonoids as potential osteogenic agents from Dalbergia sissoo heartwood” (Bioorg Med Chem Lett, 2014):
pEC50: −log10 of the molar value. Calls of active or inactive are those of the source. No cut-off for these calls is given here.

Key:
Type in all cases: functional, cell-based
Calvarial osteoblast [1] = assay: Increase in osteocalcin gene expression in rat calvarial osteoblast cells by qPCR analysis
Calvarial osteoblast [2] = assay: Increase in RunX2 gene expression in rat calvarial osteoblast cells by qPCR analysis
Calvarial osteoblast [3] = assay: Increase in collagen 1 gene expression in rat calvarial osteoblast cells by qPCR analysis
Calvarial osteoblast [4] = assay: Osteogenic activity in rat calvarial osteoblast cells assessed as induction of cell differentiation by measuring alkaline phosphatase activity using pNPP as substrate by calorimetric analysis; conditions: for pEC50: Rattus norvegicus, Calvarial osteoblast
Method in brief: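 Primary rat calvarial osteoblasts, trypsinized at about 80% confluence, seeded at 2×10³ cells/well. Treated with compound (100µM, 1µM, 10nM, 100pM, 1pM) or vehicle for 48 h in α-MEM with 10% FBS, 10mM β-glycerophosphate, 50µg/ml ascorbic acid and 1% penicillin/streptomycin. Total ALP measured with p-nitrophenylphosphate substrate, absorbance at 405 nm. Mean±S.D. of three independent experiments.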

Calvarial osteoblast [5] = assay: Osteogenic activity in rat calvarial osteoblast cells assessed as induction of mineralization by Alizarin red-S staining
Method in brief: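 Calvarial osteoblasts trypsinized at 80% confluence and plated at 2.5×10⁴ cells/well. Treated with compound in differentiation medium (ascorbic acid 50µg/ml, β-glycerophosphate 10mM), with medium changed every alternate day for up to 21 days. Fixed in 4% paraformaldehyde for 15 min, stained 30 min with 40mM Alizarin Red-S (pH 4.5). Dye extracted with 10% acetic acid, heated at 85°C, neutralized with ammonium hydroxide, OD read at 405 nm.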

Calvarial osteoblast [6] = assay: Increase in BMP-2 gene expression in rat calvarial osteoblast cells by qPCR analysis

| Compound | pEC50 (Calvarial osteoblast [4]) | Activity (Calvarial osteoblast [1]) | Activity (Calvarial osteoblast [2]) | Activity (Calvarial osteoblast [3]) | concentration of maximal effect (Calvarial osteoblast [4]) [pM] | Activity (Calvarial osteoblast [5]) | Activity (Calvarial osteoblast [6]) |
| --- | --- | --- | --- | --- | --- | --- | --- |
| COc1cc(OC)c(/C(=C/C=O)c2ccccc2)cc1O | 8.19 | Active | Active | Active | 100 | Active | Active |
| C=CC(c1ccccc1)c1cc(O)c(OC)cc1OC (stereo unspecified) [DALBERGIPHENOL] |  | Active | Active | Active | 10000 | Active | Active |
| COC1=CC(=O)c2cc(-c3ccccc3)c3cc(O)c(OC)cc3c2C1=O [LATINONE] |  | Active | Active | Active | 1e+06 |  | Active |
| COc1cc2oc(=O)cc(-c3ccccc3)c2cc1OC |  | Active | Active | Active | 1e+06 | Active | Active |

Now from value to compound, other results behind:

| pEC50 (Calvarial osteoblast [4]) | Compound | Activity (Calvarial osteoblast [1]) | Activity (Calvarial osteoblast [2]) | Activity (Calvarial osteoblast [3]) | concentration of maximal effect (Calvarial osteoblast [4]) [pM] | Activity (Calvarial osteoblast [5]) | Activity (Calvarial osteoblast [6]) |
| --- | --- | --- | --- | --- | --- | --- | --- |
| 8.99 | COc1cc2oc(=O)cc(-c3ccccc3)c2cc1O [DALBERGIN] | Active | Active | Active | 1 |  | Active |
| 5.77 | COc1cc2c(cc1O)C(c1ccccc1)=CCO2 | Active | Active | Active | 10000 |  | Active |
